Activity calls are given as the source filed them.
Test system: Yersinia pseudotuberculosis YPIII
Assay: Inhibition of T3S in Yersinia pseudotuberculosis YPIII expressing yopE-luxAB at 12.5 uM after 3 hrs by luciferase reporter gene assay
Settings: not given
Procedure, shortened: (§1)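 Strain YPIII pIB102 (yopE-luxAB) grown overnight at room temperature in BHI with 5 mM EGTA and 20 mM MgCl2 (calcium depletion), adjusted to OD600 0.088–0.095. Compound added from DMSO at 1.56–200 µM final (eight concentrations). Shaken 1 h at room temperature, then 2 h at 37 °C. Decanal added and light emission read immediately. Triplicates, repeated at least three times.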

| Compound | inhibition |
| --- | --- |
| COc1cc(Br)cc(/C=N/NC(=O)c2sc3ccccc3c2Cl)c1O | 20% |
| COc1cc(Br)cc(/C=N/NC(=O)Cc2ccccc2)c1O | 15% |
| O=C(N/N=C/c1c(O)cc(O)cc1O)c1sc2ccccc2c1Cl | 33% |
| COc1cc(C(=O)N/N=C/c2cc(Cl)cc(Cl)c2O)cc(OC)c1OC | 14% |

Test system: Escherichia coli
Assay: Antibacterial activity against Escherichia coli DH5[alpha] at 50 uM after 23 hrs by broth dilution assay
Format: functional, organism-based
Settings: not given
Procedure, shortened: (§2)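 Overnight LB culture of E. coli DH5α grown at 37 °C, diluted to OD600 0.1 in LB with 2.5 mM CaCl2; compound added from DMSO stock to final 50 or 100 µM. Incubated at 37 °C with absorbance at 595 nm followed over 23 h.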

| Compound | Activity |
| --- | --- |
| COc1cc(Br)cc(/C=N/NC(=O)c2sc3ccccc3c2Cl)c1O | inactive |
| COc1cc(Br)cc(/C=N/NC(=O)Cc2ccccc2)c1O | inactive |
| O=C(N/N=C/c1c(O)cc(O)cc1O)c1sc2ccccc2c1Cl | inactive |
| COc1cc(C(=O)N/N=C/c2cc(Cl)cc(Cl)c2O)cc(OC)c1OC | inactive |

Test system: Yersinia pseudotuberculosis YPIII
Assay: Inhibition of T3S in Yersinia pseudotuberculosis YPIII expressing yopE-luxAB at 1.56 uM after 3 hrs by luciferase reporter gene assay
Settings: not given
Procedure, shortened: as §1

| Compound | inhibition |
| --- | --- |
| COc1cc(Br)cc(/C=N/NC(=O)c2sc3ccccc3c2Cl)c1O | -6% |
| COc1cc(Br)cc(/C=N/NC(=O)Cc2ccccc2)c1O | 10% |
| O=C(N/N=C/c1c(O)cc(O)cc1O)c1sc2ccccc2c1Cl | 2% |
| COc1cc(C(=O)N/N=C/c2cc(Cl)cc(Cl)c2O)cc(OC)c1OC | -10% |

Test system: Yersinia pseudotuberculosis
Assay: Antibacterial activity against Yersinia pseudotuberculosis expressing pIB102 at 50 uM after 23 hrs by broth dilution assay
Format: functional, organism-based
Settings: not given
Procedure, shortened: (§3)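 Wild-type pIB102 grown overnight in LB at room temperature, diluted to OD600 = 0.1 in LB with 2.5 mM CaCl2. Compound added from DMSO stock to final 50 and 100 µM. Incubated at 37 °C with absorbance at 595 nm read over 23 h.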

| Compound | Activity |
| --- | --- |
| COc1cc(Br)cc(/C=N/NC(=O)c2sc3ccccc3c2Cl)c1O | inactive |
| COc1cc(Br)cc(/C=N/NC(=O)Cc2ccccc2)c1O | inactive |
| O=C(N/N=C/c1c(O)cc(O)cc1O)c1sc2ccccc2c1Cl | inactive |
| COc1cc(C(=O)N/N=C/c2cc(Cl)cc(Cl)c2O)cc(OC)c1OC | inactive |

Test system: Escherichia coli
Assay: Antibacterial activity against Escherichia coli DH5[alpha] at 100 uM after 23 hrs by broth dilution assay
Format: functional, organism-based
Settings: not given
Procedure, shortened: as §2

| Compound | Activity |
| --- | --- |
| COc1cc(Br)cc(/C=N/NC(=O)c2sc3ccccc3c2Cl)c1O | inactive |
| COc1cc(Br)cc(/C=N/NC(=O)Cc2ccccc2)c1O | inactive |
| O=C(N/N=C/c1c(O)cc(O)cc1O)c1sc2ccccc2c1Cl | inactive |
| COc1cc(C(=O)N/N=C/c2cc(Cl)cc(Cl)c2O)cc(OC)c1OC | inactive |

Test system: Yersinia pseudotuberculosis YPIII
Assay: Inhibition of T3S in Yersinia pseudotuberculosis YPIII expressing yopE-luxAB at 100 uM after 3 hrs by luciferase reporter gene assay
Settings: not given
Procedure, shortened: as §1

| Compound | inhibition |
| --- | --- |
| COc1cc(Br)cc(/C=N/NC(=O)c2sc3ccccc3c2Cl)c1O | 40% |
| COc1cc(Br)cc(/C=N/NC(=O)Cc2ccccc2)c1O | 57% |
| O=C(N/N=C/c1c(O)cc(O)cc1O)c1sc2ccccc2c1Cl | 79% |
| COc1cc(C(=O)N/N=C/c2cc(Cl)cc(Cl)c2O)cc(OC)c1OC | 29% |

Test system: Yersinia pseudotuberculosis YPIII
Assay: Inhibition of T3S in Yersinia pseudotuberculosis YPIII expressing yopE-luxAB at 6.25 uM after 3 hrs by luciferase reporter gene assay
Settings: not given
Procedure, shortened: as §1

| Compound | inhibition |
| --- | --- |
| COc1cc(Br)cc(/C=N/NC(=O)c2sc3ccccc3c2Cl)c1O | 12% |
| COc1cc(Br)cc(/C=N/NC(=O)Cc2ccccc2)c1O | 12% |
| O=C(N/N=C/c1c(O)cc(O)cc1O)c1sc2ccccc2c1Cl | 21% |
| COc1cc(C(=O)N/N=C/c2cc(Cl)cc(Cl)c2O)cc(OC)c1OC | 8% |

Test system: Yersinia pseudotuberculosis YPIII
Assay: Inhibition of T3S in Yersinia pseudotuberculosis YPIII expressing yopE-luxAB at 200 uM after 3 hrs by luciferase reporter gene assay
Settings: not given
Procedure, shortened: as §1

| Compound | inhibition |
| --- | --- |
| COc1cc(Br)cc(/C=N/NC(=O)c2sc3ccccc3c2Cl)c1O | 39% |
| COc1cc(Br)cc(/C=N/NC(=O)Cc2ccccc2)c1O | 65% |
| O=C(N/N=C/c1c(O)cc(O)cc1O)c1sc2ccccc2c1Cl | 87% |
| COc1cc(C(=O)N/N=C/c2cc(Cl)cc(Cl)c2O)cc(OC)c1OC | 40% |

Test system: Yersinia pseudotuberculosis YPIII
Assay: Inhibition of T3S in Yersinia pseudotuberculosis YPIII expressing yopE-luxAB at 25 uM after 3 hrs by luciferase reporter gene assay
Settings: not given
Procedure, shortened: as §1

| Compound | inhibition |
| --- | --- |
| COc1cc(Br)cc(/C=N/NC(=O)c2sc3ccccc3c2Cl)c1O | 23% |
| COc1cc(Br)cc(/C=N/NC(=O)Cc2ccccc2)c1O | 9% |
| O=C(N/N=C/c1c(O)cc(O)cc1O)c1sc2ccccc2c1Cl | 44% |
| COc1cc(C(=O)N/N=C/c2cc(Cl)cc(Cl)c2O)cc(OC)c1OC | 18% |

Test system: Chlamydia trachomatis
Assay: Antibacterial activity against Chlamydia trachomatis infected in human HeLa 229 cells after 35 hrs by fluorescence microscopy
Format: functional
Settings: not given
Procedure, shortened: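 HeLa 229 monolayers infected with C. trachomatis serovar L2, MOI 0.3; compounds diluted in RPMI 1640 with 10% FCS, 2 mM L-glutamine, 8 µg/mL gentamicin (DMSO final 1%) added 1 h post-infection at 50, 25, 12.5, 6.25, 3.13 µM. 35 h at 37 °C, 5% CO2; methanol fixation, immunostaining, fluorescence microscopy at 200×. MIC = lowest concentration with no intracellular inclusions; duplicates, ≥3 occasions.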

| Compound | MIC |
| --- | --- |
| COc1cc(Br)cc(/C=N/NC(=O)Cc2ccccc2)c1O | inactive |

Test system: not listed separately
Assay: Cytotoxicity against human HeLa 229 cells assessed as cell viability at 25 uM after 28 hrs using resazurin staining by fluorescence microscopy
Format: cell-based
Settings: read-out: Activity
Procedure, shortened: (§4)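 HeLa 229 viability measured at 50 and 25 µM using resazurin added 4 h before read-out; cell-free wells with medium plus compound exclude chemical reduction of resazurin. Scored relative to DMSO control, plus microscopic scoring; non-toxic defined as at least 70% viability versus control. Triplicates, repeated at least three times.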

| Compound | viability at 28 h, 25 µM |
| --- | --- |
| COc1cc(Br)cc(/C=N/NC(=O)Cc2ccccc2)c1O | 58% |

Test system: Yersinia pseudotuberculosis
Assay: Antibacterial activity against Yersinia pseudotuberculosis expressing pIB102 at 100 uM after 23 hrs by broth dilution assay
Format: functional, organism-based
Settings: not given
Procedure, shortened: as §3

| Compound | Activity |
| --- | --- |
| COc1cc(Br)cc(/C=N/NC(=O)c2sc3ccccc3c2Cl)c1O | inactive |
| COc1cc(Br)cc(/C=N/NC(=O)Cc2ccccc2)c1O | inactive |
| O=C(N/N=C/c1c(O)cc(O)cc1O)c1sc2ccccc2c1Cl | inactive |
| COc1cc(C(=O)N/N=C/c2cc(Cl)cc(Cl)c2O)cc(OC)c1OC | inactive |

Test system: Yersinia pseudotuberculosis YPIII
Assay: Inhibition of T3S in Yersinia pseudotuberculosis YPIII expressing yopE-luxAB at 50 uM after 3 hrs by luciferase reporter gene assay
Settings: not given
Procedure, shortened: as §1

| Compound | inhibition |
| --- | --- |
| COc1cc(Br)cc(/C=N/NC(=O)c2sc3ccccc3c2Cl)c1O | 34% |
| COc1cc(Br)cc(/C=N/NC(=O)Cc2ccccc2)c1O | 22% |
| O=C(N/N=C/c1c(O)cc(O)cc1O)c1sc2ccccc2c1Cl | 70% |
| COc1cc(C(=O)N/N=C/c2cc(Cl)cc(Cl)c2O)cc(OC)c1OC | 27% |

Test system: not listed separately
Assay: Cytotoxicity against human HeLa 229 cells assessed as cell viability at 50 uM after 28 hrs using resazurin staining by fluorescence microscopy
Format: cell-based
Settings: read-out: Activity
Procedure, shortened: as §4

| Compound | viability at 28 h, 50 µM |
| --- | --- |
| COc1cc(Br)cc(/C=N/NC(=O)Cc2ccccc2)c1O | 33% |

Test system: Yersinia pseudotuberculosis YPIII
Assay: Inhibition of T3S in Yersinia pseudotuberculosis YPIII expressing yopE-luxAB at 3.13 uM after 3 hrs by luciferase reporter gene assay
Settings: not given
Procedure, shortened: as §1

| Compound | inhibition |
| --- | --- |
| COc1cc(Br)cc(/C=N/NC(=O)c2sc3ccccc3c2Cl)c1O | 10% |
| COc1cc(Br)cc(/C=N/NC(=O)Cc2ccccc2)c1O | 18% |
| O=C(N/N=C/c1c(O)cc(O)cc1O)c1sc2ccccc2c1Cl | 10% |
| COc1cc(C(=O)N/N=C/c2cc(Cl)cc(Cl)c2O)cc(OC)c1OC | 13% |

From ChEMBL document CHEMBL1156948, “Statistical molecular design of a focused salicylidene acylhydrazide library and multivariate QSAR of inhibition of type III secretion in the Gram-negative bacterium Yersinia” (Bioorg Med Chem, 2010)
